From ChEMBL document CHEMBL1155099, “Natural products in parallel synthesis: triazole libraries of nonactic acid” (2008)
Converted amounts (≈) assume the structure as drawn. The source made the active and inactive calls. The rule behind the calls is not given here.

What was measured:
Bacillus anthracis [1] = experiment: Antibacterial activity against Bacillus anthracis by almar blue dye reduction assay; format: functional
Saccharomyces cerevisiae [2] = experiment: Antifungal activity against Saccharomyces cerevisiae by almar blue dye reduction assay; format: functional
In short: (§1)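 Compounds advanced from the 1 mM screen were tested over a dilution series, with a top concentration of 1 mM, using Alamar Blue dye reduction. MIC is the lowest concentration with no dye reduction. Where inhibition was partial with some growth at the top concentration, the value is reported as '>'.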

Candida albicans [3] = experiment: Antifungal activity against Candida albicans by almar blue dye reduction assay; format: functional; in short: as §1
Pseudomonas aeruginosa [4] = experiment: Antibacterial activity against Pseudomonas aeruginosa at 1 mM by almar blue dye reduction assay; format: functional, organism-based
In short: (§2)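 Single-point primary screen at 1 mM using Alamar Blue dye reduction as the growth read-out.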

Cryptococcus neoformans [5] = experiment: Antifungal activity against Cryptococcus neoformans at by almar blue dye reduction assay; format: functional; in short: as §1
Escherichia coli [6] = experiment: Antibacterial activity against Escherichia coli at 1 mM by almar blue dye reduction assay; format: functional, organism-based; in short: as §2
Staphylococcus aureus [7] = experiment: Antibacterial activity against Staphylococcus aureus at 1 mM by almar blue dye reduction assay; format: functional, organism-based; in short: as §2
Bacillus subtilis [8] = experiment: Antibacterial activity against Bacillus subtilis by almar blue dye reduction assay; format: functional; in short: as §1
Bacillus cereus [9] = experiment: Antibacterial activity against Bacillus cereus by almar blue dye reduction assay; format: functional; in short: as §1
Escherichia coli [10] = experiment: Antibacterial activity against Escherichia coli by almar blue dye reduction assay; format: functional; in short: as §1
Pseudomonas aeruginosa [11] = experiment: Antimicrobial activity against Pseudomonas aeruginosa by almar blue dye reduction assay; format: functional; in short: as §1
Staphylococcus aureus [12] = experiment: Antibacterial activity against Staphylococcus aureus by almar blue dye reduction assay; format: functional; in short: as §1
Candida albicans [13] = experiment: Antifungal activity against Candida albicans at 1 mM by almar blue dye reduction assay; format: functional, organism-based; in short: as §2
Saccharomyces cerevisiae [14] = experiment: Antifungal activity against Saccharomyces cerevisiae at 1 mM by almar blue dye reduction assay; format: functional, organism-based; in short: as §2
Bacillus anthracis [15] = experiment: Antibacterial activity against Bacillus anthracis at 1mM by almar blue dye reduction assay; format: functional, organism-based
Bacillus cereus [16] = experiment: Antibacterial activity against Bacillus cereus at 1 mM by almar blue dye reduction assay; format: functional, organism-based; in short: as §2
Bacillus subtilis [17] = experiment: Antibacterial activity against Bacillus subtilis at 1 mM by almar blue dye reduction assay; format: functional, organism-based; in short: as §2
Cryptococcus neoformans [18] = experiment: Antifungal activity against Cryptococcus neoformans at 1 mM by almar blue dye reduction assay; format: functional, organism-based; in short: as §2

Structure (SMILES)	MIC (Bacillus anthracis [1]) [µg/mL]	MIC (Saccharomyces cerevisiae [2]) [µg/mL]	MIC (Candida albicans [3]) [µg/mL]	Activity (Pseudomonas aeruginosa [4])	MIC (Cryptococcus neoformans [5]) [µg/mL]	Activity (Escherichia coli [6])	Activity (Staphylococcus aureus [7])	MIC (Bacillus subtilis [8]) [µg/mL]	MIC (Bacillus cereus [9]) [µg/mL]	MIC (Escherichia coli [10]) [µg/mL]	MIC (Pseudomonas aeruginosa [11]) [µg/mL]	MIC (Staphylococcus aureus [12]) [µg/mL]	Activity (Candida albicans [13])	Activity (Saccharomyces cerevisiae [14])	Activity (Bacillus anthracis [15])	Activity (Bacillus cereus [16])	Activity (Bacillus subtilis [17])	Activity (Cryptococcus neoformans [18])
C[C@H](C[C@@H]1CC[C@H]([C@@H](C)C(=O)N2CCN(CC3CCCO3)CC2)O1)n1cc(C#CCOc2cccc(-c3ccccc3)c2)nn1 (stereo partly specified)	> 590	290 (≈ 474 µM)	590 (≈ 964 µM)	inactive	290 (≈ 474 µM)	inactive	inactive	880 (≈ 1440 µM)	150 (≈ 245 µM)									
CCOC(=O)C#Cc1cn([C@H](C)CC2CCC([C@@H](C)C(=O)N3CCN(CC4CCCO4)CC3)O2)nn1 (single isomer, unassigned)	> 480	240 (≈ 478 µM)	240 (≈ 478 µM)		480 (≈ 957 µM)			240 (≈ 478 µM)	240 (≈ 478 µM)	120 (≈ 239 µM)	480 (≈ 957 µM)	120 (≈ 239 µM)						
CCN(CC)C(=O)[C@H](C)[C@H]1CC[C@@H](C[C@@H](C)n2cc(C#CCOc3cccc(OC)c3OC)nn2)O1				inactive	480 (≈ 963 µM)	inactive	inactive						inactive	inactive	inactive	inactive	inactive	
C[C@H](C[C@@H]1CC[C@H]([C@@H](C)C(=O)N(C)Cc2ccccc2)O1)n1cc(C#CCC2CCCC2)nn1	440 (≈ 951 µM)	220 (≈ 476 µM)		inactive	219 (≈ 473 µM)	inactive	inactive		440 (≈ 951 µM)				inactive				inactive	
Cc1cccc(NC(=O)OCC#Cc2cn([C@H](C)CC3CCC([C@@H](C)C(=O)N4CCN(CC5CCCO5)CC4)O3)nn2)c1 (single isomer, unassigned)				inactive		inactive	inactive		570 (≈ 962 µM)				inactive	inactive	inactive		inactive	inactive
C[C@H](C[C@@H]1CC[C@H]([C@@H](C)C(=O)N(C)Cc2ccccc2)O1)n1cc(C#CCN(C)CCc2ccccc2)nn1	250 (≈ 474 µM)			inactive	500 (≈ 947 µM)	inactive		250 (≈ 474 µM)	250 (≈ 474 µM)			500 (≈ 947 µM)	inactive	inactive				
C[C@H](C[C@@H]1CC[C@H]([C@@H](C)C(=O)N2CCN(CC3CCCO3)CC2)O1)n1cc(C#Cc2cccc3ccccc23)nn1 (stereo partly specified)	263 (≈ 473 µM)			inactive		inactive	inactive	790 (≈ 1420 µM)	260 (≈ 468 µM)				inactive	inactive	inactive	inactive	inactive	inactive
CCCCN(CC#Cc1cn([C@H](C)C[C@@H]2CC[C@H]([C@@H](C)C(=O)N(C)Cc3ccccc3)O2)nn1)CCCC	500 (≈ 958 µM)			inactive	250 (≈ 479 µM)	inactive		250 (≈ 479 µM)	250 (≈ 479 µM)			500 (≈ 958 µM)	inactive	inactive				
CCN(CC)C(=O)[C@H](C)C1CCC(C[C@@H](C)n2cc(C#CCNC(=O)Nc3cccc(C)c3)nn2)O1 (single isomer, unassigned)				inactive		inactive	inactive	700 (≈ 1420 µM)					inactive	inactive	inactive	inactive		inactive
C[C@H](C[C@@H]1CC[C@H]([C@@H](C)C(=O)N(C)Cc2ccccc2)O1)n1cc(C#Cc2ccccn2)nn1	> 430			inactive		inactive	inactive						inactive	inactive		inactive	inactive	inactive
CCCCCC#Cc1cn([C@H](C)C[C@@H]2CC[C@H]([C@@H](C)C(=O)N(C)Cc3ccccc3)O2)nn1	430 (≈ 954 µM)	430 (≈ 954 µM)		inactive	430 (≈ 954 µM)	inactive	inactive		640 (≈ 1420 µM)				inactive				inactive	
CCCCN(CC#Cc1cn([C@H](C)C[C@@H]2CC[C@H]([C@@H](C)C(=O)N3CCN(CC4CCCO4)CC3)O2)nn1)CCCC (stereo partly specified)				inactive		inactive	inactive	820 (≈ 1440 µM)					inactive	inactive	inactive	inactive		inactive
